Test results published in the array DNA melting data of Ke et al. (doi:10.1101/2024.01.08.574731).

How the values were obtained:
[1] = folding enthalpy; higher = less favourable; fluorescence melt of hairpins on a sequencing array, two-state fit; details: sodium 0.088 M
Outline: (§1)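 Cy3 fluorescence of library hairpins on a sequenced MiSeq flow cell, with annealed Cy3 and quencher oligos, was imaged in 50 mM Na-HEPES pH 8.0, 25 mM NaCl in 2.5 °C steps up to 60 °C. Signals were normalised to pre-quench Cy3 and to control variants. Melting temperature and folding enthalpy came from bootstrapped two-state fits, inverse-variance combined over four replicates. Fitted temperatures were raised by 9.35 °C to match UV melts.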

[2] = melting temperature; fluorescence melt of hairpins on a sequencing array, two-state fit, raised by 9.35 °C to match UV melts; details: sodium 0.088 M
Outline: as §1

Sequence | folding enthalpy [1] | Tm [2]
GATCTAACGTAGATC ((((((...)))))) | -24.5 kcal/mol | 36.1 °C
GATCTAAGACTAGATC ((((((....)))))) | -19.9 kcal/mol | 34.3 °C
GATCTAAGATTAGATC ((((((....)))))) | -32.1 kcal/mol | 37.5 °C
GATCTAAGTATAGATC ((((((....)))))) | -27.7 kcal/mol | 37.9 °C
GATCTAATCCTAGATC ((((((....)))))) | -25.6 kcal/mol | 38.3 °C
GATCTAATGTTAGATC ((((((....)))))) | -34.3 kcal/mol | 40.2 °C
GATCTACAATTAGATC ((((((....)))))) | -21.3 kcal/mol | 35.6 °C
GATCTACATTAGATC ((((((...)))))) | -25 kcal/mol | 37.5 °C
GATCTACCCCTAGATC ((((((....)))))) | -38.4 kcal/mol | 39.9 °C
GATCTACCCTTAGATC ((((((....)))))) | -35.6 kcal/mol | 41.8 °C
GATCTACCGCTAGATC ((((((....)))))) | -29.4 kcal/mol | 40 °C
GATCTACCGTTAGATC ((((((....)))))) | -30.5 kcal/mol | 37.8 °C
GATCTACCTCTAGATC ((((((....)))))) | -36.3 kcal/mol | 37.8 °C
GATCTACCTTTAGATC ((((((....)))))) | -30.4 kcal/mol | 38.3 °C
GATCTACGCGTAGATC ((((((....)))))) | -52.1 kcal/mol | 55.5 °C
GATCTACGCTAGATC ((((((...)))))) | -18.5 kcal/mol | 43.4 °C
GATCTACGTATAGATC ((((((....)))))) | -33.8 kcal/mol | 41.2 °C
GATCTACTCATAGATC ((((((....)))))) | -35.5 kcal/mol | 41.7 °C
GATCTACTGATAGATC ((((((....)))))) | -28.8 kcal/mol | 39.3 °C
GATCTACTGCTAGATC ((((((....)))))) | -26.1 kcal/mol | 40.1 °C
GATCTAGACATAGATC ((((((....)))))) | -35 kcal/mol | 47.9 °C
GATCTAGCCTAGATC ((((((...)))))) | -28.4 kcal/mol | 40.8 °C
GATCTAGCGAAAGCTATC (((..(((....)))))) | -10.5 kcal/mol | 22.8 °C
GATCTAGCTTAGATC ((((((...)))))) | -29.4 kcal/mol | 38.1 °C

Sequence | folding enthalpy [1] | Tm [2]
GATCTAGGACTAGATC ((((((....)))))) | -39.7 kcal/mol | 47.4 °C
GATCTAGGGCTAGATC ((((((....)))))) | -32.9 kcal/mol | 43.5 °C
GATCTAGGGTTAGATC ((((((....)))))) | -28.4 kcal/mol | 37.4 °C
GATCTAGGTGTAGATC ((((((....)))))) | -31 kcal/mol | 42.9 °C
GATCTAGGTTAGATC ((((((...)))))) | -28.5 kcal/mol | 39.2 °C
GATCTAGTAATAGATC ((((((....)))))) | -35.8 kcal/mol | 47.9 °C
GATCTAGTAGTAGATC ((((((....)))))) | -29.1 kcal/mol | 43.4 °C
GATCTATACTAGATC ((((((...)))))) | -32.6 kcal/mol | 40.6 °C
GATCTATAGGTAGATC ((((((....)))))) | -32.8 kcal/mol | 42.2 °C
GATCTATAGTTAGATC ((((((....)))))) | -27.1 kcal/mol | 39.4 °C
GATCTATATATAGATC ((((((....)))))) | -46.8 kcal/mol | 46.4 °C
GATCTATATTAGATC ((((((...)))))) | -26.1 kcal/mol | 40.9 °C
GATCTATCCATAGATC ((((((....)))))) | -38.1 kcal/mol | 46.5 °C
GATCTATCCTAGATC ((((((...)))))) | -30.6 kcal/mol | 41.1 °C
GATCTATCTTAGATC ((((((...)))))) | -24.6 kcal/mol | 41.4 °C
GATCTATGAGTAGATC ((((((....)))))) | -40.3 kcal/mol | 45.5 °C
GATCTATGGATAGATC ((((((....)))))) | -29.5 kcal/mol | 43 °C
GATCTATGGCTAGATC ((((((....)))))) | -30.1 kcal/mol | 37.6 °C
GATCTATGGGTAGATC ((((((....)))))) | -33.2 kcal/mol | 45.6 °C
GATCTATTACTAGATC ((((((....)))))) | -32.4 kcal/mol | 39.2 °C
GATCTATTCTAGATC ((((((...)))))) | -27.6 kcal/mol | 41.3 °C
GATCTATTGCTAGATC ((((((....)))))) | -32.8 kcal/mol | 40.5 °C
GATCTCAAAGGAGATC ((((((....)))))) | -33.4 kcal/mol | 48.2 °C
GATCTCAAGTGAGATC ((((((....)))))) | -34.5 kcal/mol | 51.5 °C

Sequence | folding enthalpy [1] | Tm [2]
GATCTCACAGAGATC ((((((...)))))) | -39.3 kcal/mol | 56.1 °C
GATCTCACGTGAGATC ((((((....)))))) | -54.2 kcal/mol | 55.1 °C
GATCTCAGCGAGATC ((((((...)))))) | -35.3 kcal/mol | 56.6 °C
GATCTCAGCTGAGATC ((((((....)))))) | -46.8 kcal/mol | 54.9 °C
GATCTCATCAGAGATC ((((((....)))))) | -35.2 kcal/mol | 55.6 °C
GATCTCATCCGAGATC ((((((....)))))) | -39.2 kcal/mol | 53.2 °C
GATCTCCAGGAGATC ((((((...)))))) | -37.3 kcal/mol | 52.3 °C
GATCTCCAGGGAGATC ((((((....)))))) | -36.5 kcal/mol | 55 °C
GATCTCCATTGAGATC ((((((....)))))) | -33.7 kcal/mol | 52.3 °C
GATCTCCCAGGAGATC ((((((....)))))) | -36.4 kcal/mol | 56.8 °C
GATCTCCCTAGAGATC ((((((....)))))) | -36.2 kcal/mol | 55.7 °C
GATCTCCGACGAGATC ((((((....)))))) | -38.1 kcal/mol | 50 °C
GATCTCCGATGAGATC ((((((....)))))) | -31.3 kcal/mol | 50.7 °C
GATCTCCGCCGAGATC ((((((....)))))) | -49.6 kcal/mol | 50.9 °C
GATCTCCGCGAGATC ((((((...)))))) | -44.8 kcal/mol | 55.4 °C
GATCTCCGGCGAGATC ((((((....)))))) | -27.1 kcal/mol | 50.7 °C
GATCTCCGGGGAGATC ((((((....)))))) | -43.9 kcal/mol | 55.7 °C
GATCTCCGTGAGATC ((((((...)))))) | -36.2 kcal/mol | 56.3 °C
GATCTCCGTGGAGATC ((((((....)))))) | -47.9 kcal/mol | 59.2 °C
GATCTCCTAGGAGATC ((((((....)))))) | -36 kcal/mol | 57.8 °C
GATCTCCTCGGAGATC ((((((....)))))) | -52.8 kcal/mol | 58 °C
GATCTCCTGAGAGATC ((((((....)))))) | -39 kcal/mol | 53.2 °C
GATCTCCTGGGAGATC ((((((....)))))) | -43.3 kcal/mol | 56.5 °C
GATCTCCTTTGAGATC ((((((....)))))) | -39.6 kcal/mol | 51.7 °C

Sequence | folding enthalpy [1] | Tm [2]
GATCTCGACCGAGATC ((((((....)))))) | -51.9 kcal/mol | 56.1 °C
GATCTCGAGGAGATC ((((((...)))))) | -34.5 kcal/mol | 52.8 °C
GATCTCGATGAGATC ((((((...)))))) | -37.2 kcal/mol | 53 °C
GATCTCGATTGAGATC ((((((....)))))) | -39.4 kcal/mol | 51.7 °C
GATCTCGCAAGAGATC ((((((....)))))) | -37.5 kcal/mol | 67.3 °C
GATCTCGCGGAGATC ((((((...)))))) | -35.4 kcal/mol | 54.9 °C
GATCTCGCTAGAGATC ((((((....)))))) | -43.5 kcal/mol | 67.6 °C
GATCTCGCTGAGATC ((((((...)))))) | -43.6 kcal/mol | 53.8 °C
GATCTCGCTTGAGATC ((((((....)))))) | -36.8 kcal/mol | 54.4 °C
GATCTCGGAAACGAGACC (.(((((....))))).) | -16.5 kcal/mol | 40.7 °C
GATCTCGGAAGAGATC ((((((....)))))) | -37.4 kcal/mol | 63.6 °C
GATCTCGGGGAGATC ((((((...)))))) | -30.2 kcal/mol | 54.3 °C
GATCTCGGTAGAGATC ((((((....)))))) | -32.7 kcal/mol | 66.5 °C
GATCTCGTAGAGATC ((((((...)))))) | -37.2 kcal/mol | 67.9 °C
GATCTCGTCCGAGATC ((((((....)))))) | -38.4 kcal/mol | 60.5 °C
GATCTCGTCGGAGATC ((((((....)))))) | -43.5 kcal/mol | 54.5 °C
GATCTCGTGCGAGATC ((((((....)))))) | -54.9 kcal/mol | 56.3 °C
GATCTCGTTCGAGATC ((((((....)))))) | -41.4 kcal/mol | 60.9 °C
GATCTCTAAGAGATC ((((((...)))))) | -31.5 kcal/mol | 51.5 °C
GATCTCTACAGAGATC ((((((....)))))) | -45.2 kcal/mol | 55.8 °C
GATCTCTACGAGATC ((((((...)))))) | -40 kcal/mol | 55.1 °C
GATCTCTACGGAGATC ((((((....)))))) | -36 kcal/mol | 55.6 °C
GATCTCTCAGGAGATC ((((((....)))))) | -48 kcal/mol | 54.2 °C
GATCTCTCGAGAGATC ((((((....)))))) | -40.5 kcal/mol | 54.1 °C
